# Results: ChEMBL document CHEMBL2413066, “Molecular docking guided structure based design of symmetrical N,N'-disubstituted urea/thiourea as HIV-1 gp120-CD4 binding inhibitors” (Bioorg Med Chem, 2013)
# Experiment: Inhibition of HIV-1 gp120-CD4 (unknown origin) interaction
# Set-up: species or system Human immunodeficiency virus 1
# How it was run: (§1)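 Capture ELISA for gp120–CD4 binding. Compounds diluted in diluent buffer over 0.1–1000 ng/ml and added with positive reference CD4 (1000 ng/ml). The CD4 standard ran in twofold dilutions from 1000 to 0.5 ng/ml. Incubation 1 h at room temperature, three washes, then conjugate at 1:100 for 1 h. TMB for 10 min, reaction stopped, absorbance read at 450 nm; IC50 derived.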
row,SMILES,pIC50
1,C[C@H]1CN(C(=O)c2cc3ccccc3o2)CCN1S(=O)(=O)c1c[nH]c2ncccc12,5.523
2,C[C@H]1CN(C(=O)c2ccccc2)CCN1S(=O)(=O)c1c[nH]c2cccc(F)c12,6.699
3,C[C@H]1CN(C(=O)c2ccccc2)CCN1S(=O)(=O)c1c[nH]c2c(-n3ccnn3)ccc(F)c12,6.824
4,C[C@@H]1CN(C(=O)c2ccccc2)CCN1S(=O)(=O)c1c[nH]c2c(-n3nccn3)ccc(F)c12,6.699
5,COc1ncc(OC)c2c(C(=O)C(=O)N3CCN(C(=O)c4ccccc4)CC3)c[nH]c12,7.588
6,Cc1csc(C(=O)N2CCN(S(=O)(=O)c3c[nH]c4ncccc34)[C@@H](C)C2)c1,5.721
7,C[C@H]1CN(C(=O)c2ccccc2)CCN1S(=O)(=O)c1c[nH]c2ccccc12,6.367
8,O=C(c1ccccc1)N1CCN(S(=O)(=O)c2c[nH]c3ncccc23)CC1,4.657
9,C[C@H]1CN(C(=O)c2ccccc2)CCN1S(=O)(=O)c1c[nH]c2c(F)c(F)c(F)c(F)c12,5.328
10,Cc1ccc(C(=O)N2CCN(S(=O)(=O)c3c[nH]c4ncccc34)[C@@H](C)C2)s1,5.638
11,COc1cc[nH]c2ncc(C(=O)C(=O)N3CCN(C(=O)c4ccccc4)C[C@@H]3C)c1-2,8.097
12,O=C(C(=O)N1CCN(C(=O)c2ccccc2)CC1)c1c[nH]c2ncccc12,6.284
13,C[C@H]1CN(C(=O)c2ccccc2)CCN1S(=O)(=O)c1c[nH]c2c(-n3cncn3)nccc12,6.824
14,C[C@H]1CN(C(=O)c2ccccc2)CCN1S(=O)(=O)c1c[nH]c2c(-n3ccnc3)nccc12,7.097
15,COc1cccc2[nH]cc(S(=O)(=O)N3CCN(C(=O)c4ccccc4)C[C@@H]3C)c12,5.372
16,C[C@H]1CN(C(=O)c2ccccn2)CCN1S(=O)(=O)c1c[nH]c2ncccc12,5.481
17,C[C@H]1CN(C(=O)c2ccccc2)CCN1S(=O)(=O)c1c[nH]c2c(-n3cncn3)ccc(F)c12,6.301
18,C[C@H]1CN(C(=O)c2csc(Br)n2)CCN1S(=O)(=O)c1c[nH]c2ncccc12,6.377
19,COc1ncc(OC)c2c(C(=O)C(=O)N3CCN(C(=O)c4ccccc4)C[C@@H]3C)c[nH]c12,8.301
20,C[C@H]1CN(C(=O)c2ccccc2)CCN1S(=O)(=O)c1c[nH]c2c(-n3nccn3)ncc(F)c12,6.208
21,C[C@H]1CN(C(=O)c2ccccc2)CCN1C(=O)C(=O)c1c[nH]c2ncccc12,7.523
22,CC[C@H]1CN(C(=O)c2ccccc2)CCN1S(=O)(=O)c1c[nH]c2ncccc12,4.796
23,C[C@H]1CN(C(=O)c2csc(N)n2)CCN1S(=O)(=O)c1c[nH]c2ncccc12,6.284
24,C[C@@H]1CN(S(=O)(=O)c2c[nH]c3ncccc23)CCN1C(=O)c1ccccc1,4.886
25,C[C@H]1CN(C(=O)c2ccccc2)CCN1S(=O)(=O)c1c[nH]c2ncccc12,6.066
26,C[C@H]1CN(C(=O)c2ccccc2)CCN1S(=O)(=O)c1c[nH]c2c(F)ccc(F)c12,6.432
27,C[C@H]1CN(C(=O)c2ccccc2)CCN1S(=O)(=O)c1c[nH]c2c(-n3ccnc3)ncc(F)c12,7.444
28,C[C@H]1CN(C(=O)c2ccccc2)CCN1S(=O)(=O)c1c[nH]c2ccc(F)cc12,5.444
29,C[C@H]1CN(C(=O)c2ccn(C)n2)CCN1S(=O)(=O)c1c[nH]c2ncccc12,5.62
30,C[C@H]1CN(C(=O)c2cnccn2)CCN1S(=O)(=O)c1c[nH]c2ncccc12,5.041

# Experiment: Inhibition of HIV1 gp120-CD4 (unknown origin) interaction after 1 hr by ELISA
# Set-up: species or system Human immunodeficiency virus 1
# How it was run: as §1
row,SMILES,IC50 [nM]
1,O=C(NCc1nc2ccccc2[nH]1)NCc1nc2ccccc2[nH]1,247
2,S=C(Nc1ccc(Cc2nc3ccccc3[nH]2)cc1)Nc1ccc(Cc2nc3ccccc3[nH]2)cc1,149
3,S=C(NCc1nc2ccccc2[nH]1)NCc1nc2ccccc2[nH]1,13
4,S=C(Nc1ccc(-c2nc3ccccc3[nH]2)cc1)Nc1ccc(-c2nc3ccccc3[nH]2)cc1,126
5,O=C(Nc1ccc(Cc2nc3ccccc3[nH]2)cc1)Nc1ccc(Cc2nc3ccccc3[nH]2)cc1,197
6,O=C(Nc1ccc(-c2nc3ccccc3[nH]2)cc1)Nc1ccc(-c2nc3ccccc3[nH]2)cc1,188
